Measured values gathered from unrelated publications.
Lines come from different studies, so protocols differ.
EDNRB: Endothelin receptor type B (EDNRB, Homo sapiens, UniProt P24530)
MAOB: Amine oxidase [flavin-containing] B (MAOB, Homo sapiens, UniProt P27338)
CTSV: Cathepsin L2 (CTSV, Homo sapiens, UniProt O60911)
MMP9 Q279R: Matrix metalloproteinase-9 (MMP9, Homo sapiens, UniProt P14780, Q279R)

| Structure (SMILES) | target | test | conditions | inhibition [%] |
| --- | --- | --- | --- | --- |
| COCc1c(-c2cc3cc(C)cc(OC)c3s2)c2c(N)ncnn2c1CN1CCNC(=O)C1 | EDNRB | ligand displacement, radioligand | 10 µM | -1 |
| O=C(Nc1cccnn1)N1CCN([C@@H]2CCOc3cc(C(F)(F)F)ccc32)CC1 | Matrix metalloproteinase-9 (MMP9, Homo sapiens, UniProt P14780) | enzyme activity, inhibitor | 20 µM | 8 |
| COc1cc(Nc2ncc(F)c(Nc3ccc4c(n3)NC(=O)C(C)(C)O4)n2)cc(OC)c1OC | Phosphatidylinositol 3-kinase C2 domain-containing subunit gamma (PIK3C2G, Homo sapiens, UniProt O75747) | binding, competition with immobilised ligand | 10 µM | 48 |
| C[C@@H]1CCCN1CCCCOc1ccc2occc(=O)c2c1 | MAOB | enzyme activity, inhibitor, fluorescence | 10 µM | 28 |
| c1ccc(C(NCCNC(c2ccccc2)c2ccccc2)c2ccccc2)cc1 | MAOB | enzyme activity, inhibitor | 10 µM | 5 |
| CC(C)C[C@H](NC(=O)[C@H]1O[C@@H]1C(=O)O)C(=O)NCCCCN=C(N)N | CTSV | enzyme activity, inhibitor | 0.5 µM | 94 |
| COc1ccc(S(=O)(=O)N2CCCCC2)cc1C | EDNRB | ligand displacement, radioligand | 10 µM | < 30 |
| CCOC(=O)c1ccc(OC(=O)CCCCCNC(=N)N)cc1 | CTSV | enzyme activity, inhibitor | 10 µM | 3 |
| CN(CCN1CCC(OC(=O)Nc2ccccc2-c2ccccc2)CC1)C(=O)c1ccc(CN2CCC(C(N)=O)CC2)cc1 | MAOB | enzyme activity, inhibitor | 1 µM | -2 |
| N=C(N)c1ccc2cc(OC(=O)c3ccc(N=C(N)N)cc3)ccc2c1 | MMP9 Q279R | enzyme activity, inhibitor | 10 µM | 11 |
| CN1CCN(CCOc2ccc3occc(=O)c3c2)CC1 | MAOB | enzyme activity, inhibitor, fluorescence | 10 µM | 12 |
| COc1ccc(S(=O)(=O)N(CC(=O)NO)CC(C)C)cc1 | MMP9 Q279R | enzyme activity, inhibitor | 1 nM | 27 |
| CN1CCN(CCCOc2ccc3occc(=O)c3c2)CC1 | MAOB | enzyme activity, inhibitor, fluorescence | 10 µM | 20 |
